A word on the EC50: it is the concentration that produces a half-maximal response. What is called CC50 is the concentration that lowers cell viability or growth by half.

The source made the active and inactive calls. No cut-off for these calls is given here. Where a SMILES comes first, the peptide text is derived from it. [ ]: non-standard residue; d: D form. The star is where a group is joined. Palmitoyl = CCCCCCCCCCCCCCCC(=O)*; X1 = O=[N+]([O-])c1ccc(*)c2onnc12; βAla = NCCC(=O)O

The values that follow come from ChEMBL document CHEMBL4196194, “De Novo Design of α-Helical Lipopeptides Targeting Viral Fusion Proteins: A Promising Strategy for Relatively Broad-Spectrum Antiviral Drug Discovery” (J Med Chem, 2018).

Series [1] can be described thus: Inhibition of MERS-CoV spike protein-mediated cell-cell fusion in 293T/MERS/EGPF cells assessed as reduction in cell fusion incubated for 4 hrs by inverted fluorescence microscopy. Format: cell-based, Middle East respiratory syndrome-related coronavirus. The method, boiled down: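 Huh-7 cells expressing DPP4 plated 5 × 10^4/well, 5 h at 37 °C; serially diluted peptide added, then 293T cells carrying MERS-CoV S and EGFP (or EGFP-only control cells), 1 × 10^4/well. After 4 h coculture at 37 °C, fused and unfused effector cells counted by fluorescence microscopy.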

Series [2] can be described thus: Cytotoxicity in human HuH7 cells assessed as reduction in cell viability incubated for 48 hrs by CCK8 assay. The format is cell-based, Huh-7. The method, boiled down: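 Huh-7 cells (1 × 10^5 cells/mL suspension seeded) grown 12 h at 37 °C, 5% CO2, then serially diluted peptide added for 48 h; untreated blank and Triton X-100 controls. CCK-8 added for 2 h, absorbance at 450 nm.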

Series [3] concerns Influenza A virus. The experiment in a line: Antiviral activity against Influenza A virus (A/Puerto Rico/8/1934(H1N1)) infected in HEK293T cells assessed as inhibition of viral replicon activity incubated for 30 hrs by dual-Glo luciferase assay. Format: functional, organism-based. The method, boiled down: (§1)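 HEK293T cells (2.5 × 10^4/well) transfected with plasmids for NP, PB1, PB2, PA plus p0LN-S-Luc firefly and pRL-SV40 Renilla reporters; serially diluted compound added 6 h post-transfection, luciferase read after 30 h by Dual-Glo. Activity = firefly/Renilla ratio; % inhibition normalized to positive and negative controls, curve-fitted; three independent measurements.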
A general note: In antiviral work, replicon cells carry a viral genome segment that copies itself.

A short description of series [4]: Drug distribution in cell membrane of MDCK cells incubated for 0.5 hrs by confocal microscopy. Format: ADME, cell-based, Canis lupus familiaris. Conditions: dog. The method, boiled down:
(§2)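 MDCK cells were pre-stained with 100 nM LysoTracker Red for 1.5 h and washed. They were then given 5 μM NBD-labelled lipopeptide in phenol-red-free DF-12 at 37 °C, 5% CO2. Confocal imaging with a 20× objective was done at 10 min, 30 min, 1 h, 2 h and 4 h. Peptide was read in the FITC channel and acidic compartments in the red channel, with colocalization assessed on merged images.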

The test system of series [5] is Influenza A virus. The experiment in a line: Antiviral activity against influenza A virus Hong Kong/8/1968(H3N2) infected in HEK293T cells assessed as inhibition of viral replicon activity incubated for 30 hrs by dual-Glo luciferase assay. The format is functional, organism-based. The method, boiled down: as §1
Series [6] in a line: Drug distribution in acidic vesicles intracellular compartments of MDCK cells incubated for 1 hrs by LysoTracker Red DND-99 staining based confocal microscopy. Conditions: dog. The format is ADME, cell-based, Canis lupus familiaris. The method, boiled down:
as §2

Series [7] is described as follows: Drug distribution in acidic vesicles intracellular compartments of MDCK cells incubated for 4 hrs by LysoTracker Red DND-99 staining based confocal microscopy. Format: ADME, cell-based, Canis lupus familiaris. Conditions: dog. The method, boiled down:
as §2

Series [8] deals with Influenza A virus. Kind of series: Antiviral activity against influenza A virus assessed as inhibition of viral replicon activity up to 100 uM incubated for 30 hrs by firefly luciferase reporter gene assay. The format is functional, organism-based. The method, boiled down:
as §1

Series [9] in a line: Cytotoxicity in MDCK cells assessed as reduction in cell viability incubated for 72 hrs by cell-titer-Glo cell viability assay. The format is cell-based, Canis lupus familiaris. To be noted: dog.

Regarding `CCCCCCCCCCCCCCCC(=O)NCCCC[C@H](NC(=O)CCNC(=O)[C@H](CCCCN)NC(=O)[C@H](CCCCN)NC(=O)[C@H](CO)NC(=O)[C@H](Cc1ccccc1)NC(=O)[C@H](CCC(=O)O)NC(=O)[C@H](CCC(=O)O)NC(=O)[C@H](Cc1ccccc1)NC(=O)[C@H](CCCCN)NC(=O)[C@H](CCCCN)NC(=O)[C@H](CO)NC(=O)[C@H](Cc1ccccc1)NC(=O)[C@H](CCC(=O)O)NC(=O)[C@H](CCC(=O)O)NC(=O)[C@H](Cc1ccccc1)NC(=O)[C@H](CCCCN)NC(=O)[C@H](CCCCN)NC(=O)[C@H](CO)NC(=O)[C@H](Cc1ccccc1)NC(=O)[C@H](CCC(=O)O)NC(=O)[C@H](CCC(=O)O)NC(=O)[C@H](Cc1ccccc1)NC(=O)[C@H](CCCCN)NC(=O)[C@H](CCCCN)NC(=O)[C@H](CO)NC(=O)[C@H](Cc1ccccc1)NC(=O)[C@H](CCC(=O)O)NC(=O)[C@H](CCC(=O)O)NC(=O)[C@H](Cc1ccccc1)NC(=O)[C@H](CCCCN)NC(=O)[C@H](CCCCN)NC(=O)[C@H](CO)NC(=O)[C@H](Cc1ccccc1)NC(=O)[C@H](CCC(=O)O)NC(=O)[C@H](CCC(=O)O)NC(=O)[C@H](Cc1ccccc1)NC(C)=O)C(N)=O` (Ac-FEEFSKKFEEFSKKFEEFSKKFEEFSKKFEEFSKK[βAla]K(Palmitoyl)-NH2), the concentration giving a half-maximal response (EC50) in series [1] amounted to 3.11 µM. Further, in series [2], the 50% cytotoxic concentration (CC50) at 48 h is > 100 µM.
With `CCCCCCCCCCCCCCCC(=O)NCCCC[C@H](NC(=O)CCNC(=O)[C@H](CCCCN)NC(=O)[C@H](CCCCN)NC(=O)[C@H](CCC(N)=O)NC(=O)[C@@H](NC(=O)[C@H](CCC(=O)O)NC(=O)[C@H](CCC(=O)O)NC(=O)[C@@H](NC(=O)[C@H](CCCCN)NC(=O)[C@H](CCCCN)NC(=O)[C@H](CCC(N)=O)NC(=O)[C@@H](NC(=O)[C@H](CCC(=O)O)NC(=O)[C@H](CCC(=O)O)NC(=O)[C@@H](NC(=O)[C@H](CCCCN)NC(=O)[C@H](CCCCN)NC(=O)[C@H](CCC(N)=O)NC(=O)[C@@H](NC(=O)[C@H](CCC(=O)O)NC(=O)[C@H](CCC(=O)O)NC(=O)[C@@H](NC(=O)[C@H](CCCCN)NC(=O)[C@H](CCCCN)NC(=O)[C@H](CCC(N)=O)NC(=O)[C@@H](NC(=O)[C@H](CCC(=O)O)NC(=O)[C@H](CCC(=O)O)NC(=O)[C@@H](NC(=O)[C@H](CCCCN)NC(=O)[C@H](CCCCN)NC(=O)[C@H](CCC(N)=O)NC(=O)[C@@H](NC(=O)[C@H](CCC(=O)O)NC(=O)[C@H](CCC(=O)O)NC(=O)[C@@H](NC(=O)CCNc1ccc([N+](=O)[O-])c2nnoc12)[C@@H](C)CC)[C@@H](C)CC)[C@@H](C)CC)[C@@H](C)CC)[C@@H](C)CC)[C@@H](C)CC)[C@@H](C)CC)[C@@H](C)CC)[C@@H](C)CC)[C@@H](C)CC)C(N)=O` ({X1-βAla}-IEEIQKKIEEIQKKIEEIQKKIEEIQKKIEEIQKK[βAla]K(Palmitoyl)-NH2), the inhibition entry in the series with Influenza A virus [3] and in the series on Influenza A virus [5] was “Active” throughout. In addition, the Drug uptake entry in series [4], in series [6] and in series [7] was “Active” each time.
Regarding `CCOC(=O)C1=C[C@@H](OC(CC)CC)[C@H](NC(C)=O)[C@@H](N)C1` [OSELTAMIVIR], the EC50 is 1480 nM with Influenza A virus [3] (HEK-293T) and 10 nM in the series with Influenza A virus [5] (HEK-293T). Moreover, the inhibition result in the series on Influenza A virus [8] was “inactive”. For the same molecule, in [9], the half-maximal cytotoxic concentration (CC50) at 72 h was > 100 µM.
